According to ChEMBL document CHEMBL3856273, “Design, synthesis and biological evaluation of potential antibacterial butyrolactones” (Bioorg Med Chem, 2016):
Converted amounts (≈) assume the structure as drawn.

Key:
Streptococcus gordonii [1] = test: Antibacterial activity against Streptococcus gordonii DL1 incubated for 24 hrs under anaerobic condition by agar dilution method; type: functional; conditions: DL1, 24 h
Procedure, shortened: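 Columbia agar with horse blood containing compound at 300, 250, 200, 150, 100, 90, 80 or 70 µg/mL. Doxycycline positive control at 1:2 dilutions from 1.31 µg/mL; DMSO + methanol and water as negative controls. 2 µl spots of 10^5 CFU/mL inoculum, anaerobic incubation 24 h. MIC taken as lowest concentration preventing growth. Done three times.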

Streptococcus gordonii [2] = test: Antibacterial activity against Streptococcus gordonii DL1 preincubated for 24 hrs under anaerobic condition followed by incubation in columbia petri plates for 24 hrs by broth microdilution method; type: functional
Procedure, shortened: (§1)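 CLSI broth microdilution in BHI. Compounds serially diluted 1:2 from 300 µg/mL; doxycycline control from 32.8 µg/mL; solvent mix also diluted. Wells inoculated with 3x10^7 CFU/mL, incubated 24 h anaerobically. MIC is the lowest clear well. Clear wells are plated on Columbia agar for 24 h; MBC is the lowest concentration killing ≥99% of inoculum.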

Streptococcus gordonii [3] = test: Bactericidal activity against Streptococcus gordonii DL1 preincubated for 24 hrs under anaerobic condition followed by incubation in columbia petri plates for 24 hrs by broth microdilution method; type: functional; procedure, shortened: as §1
[4] = Cytotoxicity against human Ca9-22 cells assessed as cell death at MIC after 24 hrs by LDH assay; type: toxicity, cell-based; conditions: ca9-22, 24 h
Procedure, shortened: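 Ca9-22 gingival epithelial cells were grown in DMEM with 10% heat-inactivated FBS and 2 mM L-glutamine at 37 °C, 5% CO2, then trypsinized and seeded at 70 000 cells/well for 24 h. Compound was applied for 24 h, with medium-only and Triton 1% controls (Triton = 100% cytotoxicity). Supernatant was mixed with CytoTox reagent for 30 min in the dark at room temperature, then stopped, and OD was read at 490 nm. Three experiments, each in triplicate.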

[5] = Cytotoxicity against human THP1 cells assessed as cell death at MIC after 24 hrs by LDH assay; type: toxicity, cell-based; conditions: thp-1, 24 h
Procedure, shortened: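 THP-1 cells were grown in RPMI 1640 with 1 mM pyruvate, 10% FBS and 2 mM L-glutamine at 37 °C, 5% CO2. They were seeded at 70 000 cells/well and differentiated with PMA 10 ng/mL for 72 h. Medium was replaced with compound for 24 h, with medium-only and Triton 1% controls (Triton = 100%). LDH release was measured in supernatant with CytoTox reagent for 30 min in the dark at room temperature, then stopped, and OD was read at 490 nm. Three experiments, each in triplicate.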

[6] = Cytotoxicity against human Ca9-22 cells assessed as cell viability at MIC after 24 hrs by MTT assay relative to control; type: toxicity, cell-based; conditions: read-out: Activity
[7] = Cytotoxicity against human THP1 cells assessed as cell viability at MIC after 24 hrs by MTT assay relative to control; type: toxicity, cell-based, THP-1; conditions: read-out: Activity
Procedure, shortened: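 THP-1 grown in RPMI with pyruvate, Hepes and 10% FBS. Seeded at 70 000 cells/well and differentiated with PMA 10 ng/mL for 72 h. Medium removed, then compound at its MIC added for 24 h; Triton 1% positive control. MTT from 5 mg/mL stock for 4 h at 37 °C; acid-isopropanol solubilization; OD 595/655 nm as % of untreated. Three experiments in triplicate.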

Streptococcus gordonii [8] = test: Potency index, ratio of doxycycline MBC=>99 to compound MBC=>99 for Streptococcus gordonii DL1; type: functional

SMILES | MIC (Streptococcus gordonii [1]) | MIC (Streptococcus gordonii [2]) | MBC=>99 (Streptococcus gordonii [3]) | mortality [4] | mortality [5] | viability at 24 h [6] | viability at 24 h [7] | Ratio (Streptococcus gordonii [8])
C=C[C@H]1CC(=O)O[C@@H]1CCCCCCCCC | > 300 µg/mL | 75 µg/mL (≈ 315 µM) | 150 µg/mL (≈ 629 µM) |  |  |  |  | 
CCCCCCCCCCCCCCC[C@@H]1OC(=O)C(C)=C1C(=O)O | 200 µg/mL (≈ 567 µM) | 9.38 µg/mL (≈ 26.6 µM) | 18.75 µg/mL (≈ 53.2 µM) | 9.6% | 20% | 100% | 107% | 2
CCCCCCCCC[C@H]1OC(=O)C[C@H]1O | 300 µg/mL (≈ 1310 µM) | 150 µg/mL (≈ 657 µM) | 300 µg/mL (≈ 1310 µM) |  |  |  |  | 
C=C[C@H]1CC(=O)O[C@@H]1CCCCCCCCCCCCC | > 300 µg/mL | 75 µg/mL (≈ 255 µM) | 75 µg/mL (≈ 255 µM) |  |  |  |  | 
CCCCCCCCCCCCC[C@@H]1C=CC(=O)O1 | > 300 µg/mL | 75 µg/mL (≈ 282 µM) | 75 µg/mL (≈ 282 µM) |  |  |  |  | 
CCCCCCCCCCCCCCCC[C@@H]1OC(=O)C(C)=C1C(=O)O | > 300 µg/mL | 9.38 µg/mL (≈ 25.6 µM) | 9.38 µg/mL (≈ 25.6 µM) | 12% | 10% | 96% | 106% | 3
CCCCCCC[C@@H]1OC(=O)C(C)=C1C(=O)O | > 300 µg/mL | > 300 µg/mL | >300 µg/mL |  |  |  |  | 
CCCCCCCCCCCCC[C@H]1OC(=O)C[C@H]1O | > 300 µg/mL | 75 µg/mL (≈ 264 µM) | 150 µg/mL (≈ 527 µM) |  |  |  |  | 

More lines, main results first:

MIC (Streptococcus gordonii [1]) | MIC (Streptococcus gordonii [2]) | SMILES | MBC=>99 (Streptococcus gordonii [3]) | mortality [4] | mortality [5] | viability at 24 h [6] | viability at 24 h [7] | Ratio (Streptococcus gordonii [8])
90 µg/mL (≈ 277 µM) | 4.69 µg/mL (≈ 14.5 µM) | CCCCCCCCCCCCC[C@H]1OC(=O)C(C)=C1C(=O)O | 18.75 µg/mL (≈ 57.8 µM) |  |  |  |  | 
300 µg/mL (≈ 1430 µM) | 150 µg/mL (≈ 713 µM) | CCCCCCCCC[C@@H]1C=CC(=O)O1 | 300 µg/mL (≈ 1430 µM) |  |  |  |  | 
90 µg/mL (≈ 277 µM) | 4.69 µg/mL (≈ 14.5 µM) | CCCCCCCCCCCCC[C@@H]1OC(=O)C(C)=C1C(=O)O | 18.75 µg/mL (≈ 57.8 µM) |  |  |  |  | 
150 µg/mL (≈ 559 µM) | 150 µg/mL (≈ 559 µM) | CCCCCCCCC[C@@H]1OC(=O)C(C)=C1C(=O)O | >300 µg/mL |  |  |  |  | 
150 µg/mL (≈ 559 µM) | 150 µg/mL (≈ 559 µM) | CCCCCCCCC[C@H]1OC(=O)C(C)=C1C(=O)O | >300 µg/mL |  |  |  |  | 
0.41 µg/mL | 0.51 µg/mL | C[C@H]1c2cccc(O)c2C(=O)C2=C(O)[C@]3(O)C(=O)C(C(N)=O)=C(O)[C@@H](N(C)C)[C@@H]3[C@@H](O)[C@@H]21.O [DOXYCYCLINE] | 32.8 µg/mL |  |  |  |  | 
